Test results taken from ChEMBL document CHEMBL4387720, “Lead generation of 1,2-dithiolanes as exon 19 and exon 21 mutant EGFR tyrosine kinase inhibitors” (Bioorg Med Chem Lett, 2019).

Experiments:
MOLT-4 = test: cells; type: functional; conditions: Homo sapiens, MOLT-4, 48 h
[1] = molecular target: Tyrosine-protein kinase ITK/TSK (Homo sapiens) (UniProt Q08881); test: Inhibition of probe binding to ITK (unknown origin) using rabbit reticulate lysate system at 250 nM after 1 hr by luminescence assay relative to control
Cytochrome P450 3A4 = Cytochrome P450 3A4 (Homo sapiens, UniProt P08684); test: Inhibition of CYP3A4 (unknown origin); type: ADME
NCI-H460 = test: Cytotoxicity against human NCI-H460 cells assessed as reduction in measured protein incubated for 48 hrs by SRB assay; type: functional; conditions: NCI-H460, 48 h, read-out: LC50 (the source's name)
Summary of the method: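 Tested in the NCI-60 panel with a five-dose response curve, each value the mean of 2 experiments.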

[2] = Half life in human S9 fraction; type: ADME, subcellular
[3] = molecular target: Epidermal growth factor receptor (Homo sapiens, UniProt P00533, E746-A750DEL); test: Binding affinity to human partial length EGFR E746-A750 deletion mutant expressed in bacterial expression system by KinomeScan assay
Summary of the method: (§1)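 Competition binding against an immobilized active-site-directed ligand. Bound kinase is quantified by qPCR of its DNA tag. Kd values come from duplicate 11-point dose-response curves.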

[4] = molecular target: T1, Epidermal growth factor receptor (Homo sapiens, UniProt P00533, L858R); test: Binding affinity to human partial length EGFR L858R mutant (R669 to V1011 residues) expressed in bacterial expression system by kinomescan assay
Summary of the method: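 Competition binding against an immobilized active-site-directed ligand; bound kinase quantified by qPCR of its DNA tag. Kd taken from duplicate 11-point dose-response curves.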

Cytochrome P450 1A2 = Cytochrome P450 1A2 (Homo sapiens, UniProt P05177); test: Inhibition of CYP1A2 (unknown origin); type: ADME
[5] = molecular target: T2, Epidermal growth factor receptor (Homo sapiens, UniProt P00533); test: Binding affinity to human partial length wild type EGFR (R669 to V1011 residues) expressed in bacterial expression system by kinomescan assay
Summary of the method: as §1

CCRF-CEM = test: cells; type: functional; conditions: Homo sapiens, 48 h
[6] = molecular target: T2, Epidermal growth factor receptor; test: Inhibition of probe binding to wild type EGFR (unknown origin) using rabbit reticulate lysate system after 1 hr by luminescence assay
[7] = molecular target: T1, Epidermal growth factor receptor; test: Binding affinity to human partial length EGFR L858R mutant (R669 to V1011 residues) expressed in bacterial expression system under full equilibrating condition by scanKINETIC assay
Summary of the method: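 Binding kinetics are read from Kd values measured under four dose-response arms. Arm A is full equilibration. Arm B is equilibrate, then 3-fold dilution, then equilibrate. Arm C is partial equilibration. Arm D is predilution followed by full equilibration. Comparing the arms assesses reversibility of binding.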

T2 sequence (P00533 whole entry, the tested form may be a part): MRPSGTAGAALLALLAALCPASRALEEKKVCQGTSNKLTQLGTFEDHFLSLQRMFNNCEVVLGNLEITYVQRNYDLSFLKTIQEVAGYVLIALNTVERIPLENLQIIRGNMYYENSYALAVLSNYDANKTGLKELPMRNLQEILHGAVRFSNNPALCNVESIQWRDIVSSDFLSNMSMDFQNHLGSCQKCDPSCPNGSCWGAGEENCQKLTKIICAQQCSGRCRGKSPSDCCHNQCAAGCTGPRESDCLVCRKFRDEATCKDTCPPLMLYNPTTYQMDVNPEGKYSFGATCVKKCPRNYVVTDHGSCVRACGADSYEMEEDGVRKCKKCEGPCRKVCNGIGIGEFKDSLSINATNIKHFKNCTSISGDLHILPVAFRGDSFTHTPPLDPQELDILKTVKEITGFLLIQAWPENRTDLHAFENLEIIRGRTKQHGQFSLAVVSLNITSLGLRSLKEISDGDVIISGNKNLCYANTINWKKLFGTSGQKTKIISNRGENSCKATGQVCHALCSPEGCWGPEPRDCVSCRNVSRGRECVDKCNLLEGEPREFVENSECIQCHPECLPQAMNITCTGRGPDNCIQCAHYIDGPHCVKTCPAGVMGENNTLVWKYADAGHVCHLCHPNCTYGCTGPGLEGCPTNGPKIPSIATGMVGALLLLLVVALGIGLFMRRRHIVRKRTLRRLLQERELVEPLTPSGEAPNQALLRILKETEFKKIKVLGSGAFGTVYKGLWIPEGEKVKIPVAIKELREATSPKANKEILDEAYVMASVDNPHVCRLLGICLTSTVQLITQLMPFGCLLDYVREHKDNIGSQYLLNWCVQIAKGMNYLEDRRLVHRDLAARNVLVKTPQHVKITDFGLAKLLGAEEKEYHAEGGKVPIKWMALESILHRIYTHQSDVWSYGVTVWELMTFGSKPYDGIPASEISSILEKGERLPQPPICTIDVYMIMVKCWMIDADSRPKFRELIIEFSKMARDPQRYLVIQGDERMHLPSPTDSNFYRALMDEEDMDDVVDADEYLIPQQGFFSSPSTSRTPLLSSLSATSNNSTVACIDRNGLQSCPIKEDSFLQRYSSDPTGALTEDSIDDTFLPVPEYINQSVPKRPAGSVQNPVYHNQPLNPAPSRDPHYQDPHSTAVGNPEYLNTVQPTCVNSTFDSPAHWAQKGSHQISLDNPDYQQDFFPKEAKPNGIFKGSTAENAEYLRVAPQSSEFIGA
T1 sequence (P00533 25-1210 L858R limits assumed): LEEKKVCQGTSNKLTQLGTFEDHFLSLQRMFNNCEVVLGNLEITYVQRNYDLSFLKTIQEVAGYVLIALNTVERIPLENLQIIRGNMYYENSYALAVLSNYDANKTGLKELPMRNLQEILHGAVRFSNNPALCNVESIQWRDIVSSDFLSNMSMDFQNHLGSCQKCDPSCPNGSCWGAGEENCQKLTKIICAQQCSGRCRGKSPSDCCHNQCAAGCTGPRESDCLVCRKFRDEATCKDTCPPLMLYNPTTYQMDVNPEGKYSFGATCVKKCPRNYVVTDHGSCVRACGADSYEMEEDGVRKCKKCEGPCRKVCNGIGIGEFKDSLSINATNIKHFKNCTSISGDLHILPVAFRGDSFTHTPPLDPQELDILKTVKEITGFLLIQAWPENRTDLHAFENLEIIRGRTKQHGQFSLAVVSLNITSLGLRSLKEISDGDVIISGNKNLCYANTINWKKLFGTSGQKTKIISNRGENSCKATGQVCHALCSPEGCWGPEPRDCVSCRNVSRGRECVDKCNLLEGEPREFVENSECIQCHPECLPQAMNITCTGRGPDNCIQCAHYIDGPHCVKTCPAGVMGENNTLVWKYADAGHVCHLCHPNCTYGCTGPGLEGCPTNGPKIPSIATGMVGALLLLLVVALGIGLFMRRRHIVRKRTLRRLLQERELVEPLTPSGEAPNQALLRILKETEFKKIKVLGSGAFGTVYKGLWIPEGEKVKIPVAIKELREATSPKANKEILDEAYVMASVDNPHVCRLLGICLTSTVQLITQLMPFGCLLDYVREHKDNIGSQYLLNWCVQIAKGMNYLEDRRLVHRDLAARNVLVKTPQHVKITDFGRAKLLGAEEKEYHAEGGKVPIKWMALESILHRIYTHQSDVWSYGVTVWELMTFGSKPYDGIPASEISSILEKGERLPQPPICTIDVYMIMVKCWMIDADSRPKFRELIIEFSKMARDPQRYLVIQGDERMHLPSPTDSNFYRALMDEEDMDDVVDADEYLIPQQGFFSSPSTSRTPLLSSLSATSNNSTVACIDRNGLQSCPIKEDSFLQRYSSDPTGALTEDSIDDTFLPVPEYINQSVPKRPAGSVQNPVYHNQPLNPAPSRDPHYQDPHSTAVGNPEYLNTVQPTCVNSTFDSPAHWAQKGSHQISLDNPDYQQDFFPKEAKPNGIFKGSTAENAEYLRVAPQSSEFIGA
Cytochrome P450 3A4, sequence (P08684 whole entry): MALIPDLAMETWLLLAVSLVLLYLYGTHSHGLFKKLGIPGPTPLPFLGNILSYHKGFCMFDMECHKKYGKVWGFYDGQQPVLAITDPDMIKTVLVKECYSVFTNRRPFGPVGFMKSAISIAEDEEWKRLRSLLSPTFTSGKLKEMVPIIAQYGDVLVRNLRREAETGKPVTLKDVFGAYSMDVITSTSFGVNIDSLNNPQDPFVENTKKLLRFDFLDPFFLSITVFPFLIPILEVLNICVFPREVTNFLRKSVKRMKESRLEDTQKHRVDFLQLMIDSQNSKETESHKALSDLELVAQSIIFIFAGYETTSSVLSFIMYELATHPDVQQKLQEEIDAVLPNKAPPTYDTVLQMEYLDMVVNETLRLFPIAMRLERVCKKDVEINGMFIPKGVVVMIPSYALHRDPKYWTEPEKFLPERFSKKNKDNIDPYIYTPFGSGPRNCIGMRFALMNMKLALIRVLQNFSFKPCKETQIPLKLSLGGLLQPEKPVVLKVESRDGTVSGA
Cytochrome P450 1A2, sequence (P05177 whole entry, the tested form may be a part): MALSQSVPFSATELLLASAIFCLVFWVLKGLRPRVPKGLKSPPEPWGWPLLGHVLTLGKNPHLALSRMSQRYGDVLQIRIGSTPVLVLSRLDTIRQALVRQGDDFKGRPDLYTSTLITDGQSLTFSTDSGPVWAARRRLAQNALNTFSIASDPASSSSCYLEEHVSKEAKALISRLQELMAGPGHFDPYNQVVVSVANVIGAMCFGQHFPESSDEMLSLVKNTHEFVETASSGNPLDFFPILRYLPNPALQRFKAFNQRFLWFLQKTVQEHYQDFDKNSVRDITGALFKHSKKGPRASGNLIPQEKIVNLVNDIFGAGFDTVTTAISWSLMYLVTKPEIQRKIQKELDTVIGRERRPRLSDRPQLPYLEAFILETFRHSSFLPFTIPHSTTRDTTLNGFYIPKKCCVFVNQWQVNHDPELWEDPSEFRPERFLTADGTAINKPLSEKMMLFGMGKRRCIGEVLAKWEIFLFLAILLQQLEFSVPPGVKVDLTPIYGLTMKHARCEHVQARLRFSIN
Epidermal growth factor receptor (Homo sapiens, UniProt P00533, E746-A750DEL), sequence (P00533 whole entry E746-A750del, looked up): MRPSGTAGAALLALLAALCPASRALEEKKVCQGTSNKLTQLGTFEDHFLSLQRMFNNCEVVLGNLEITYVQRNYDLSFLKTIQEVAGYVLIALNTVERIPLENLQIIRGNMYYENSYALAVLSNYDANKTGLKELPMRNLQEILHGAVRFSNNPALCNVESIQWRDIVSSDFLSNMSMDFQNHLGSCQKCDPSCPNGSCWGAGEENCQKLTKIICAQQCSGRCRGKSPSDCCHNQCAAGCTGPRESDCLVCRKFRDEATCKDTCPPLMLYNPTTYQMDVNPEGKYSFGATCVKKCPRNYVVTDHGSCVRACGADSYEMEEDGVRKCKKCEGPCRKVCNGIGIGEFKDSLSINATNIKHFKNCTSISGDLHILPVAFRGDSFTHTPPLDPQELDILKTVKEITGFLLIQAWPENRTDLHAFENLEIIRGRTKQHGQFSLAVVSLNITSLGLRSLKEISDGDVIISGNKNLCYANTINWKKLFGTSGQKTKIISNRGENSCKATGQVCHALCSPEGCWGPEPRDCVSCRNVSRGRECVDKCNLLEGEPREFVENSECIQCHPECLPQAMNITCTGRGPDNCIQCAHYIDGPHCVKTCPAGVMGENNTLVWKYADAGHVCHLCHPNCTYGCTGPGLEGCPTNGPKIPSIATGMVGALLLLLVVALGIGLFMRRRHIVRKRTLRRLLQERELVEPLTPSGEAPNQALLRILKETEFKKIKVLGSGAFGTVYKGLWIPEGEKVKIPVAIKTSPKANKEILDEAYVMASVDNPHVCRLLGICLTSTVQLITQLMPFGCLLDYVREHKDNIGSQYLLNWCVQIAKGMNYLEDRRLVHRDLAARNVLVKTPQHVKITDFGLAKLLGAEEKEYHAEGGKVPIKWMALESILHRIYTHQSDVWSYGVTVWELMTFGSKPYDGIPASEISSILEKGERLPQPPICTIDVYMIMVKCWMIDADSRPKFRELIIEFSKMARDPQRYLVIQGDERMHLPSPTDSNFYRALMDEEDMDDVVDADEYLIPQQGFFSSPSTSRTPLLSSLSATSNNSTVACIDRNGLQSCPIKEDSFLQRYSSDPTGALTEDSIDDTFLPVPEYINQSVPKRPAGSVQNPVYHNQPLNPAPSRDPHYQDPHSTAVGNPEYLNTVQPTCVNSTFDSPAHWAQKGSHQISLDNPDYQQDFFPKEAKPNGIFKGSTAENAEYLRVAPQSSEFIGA

CCOc1cc2ncc(C#N)c(Nc3ccc(OCc4cccc(F)c4)c(Cl)c3)c2cc1NC(=O)CC1CCSS1 (configuration not stated)
GI50 (MOLT-4): 160 nM | inhibition [1]: 0% | IC50 (Cytochrome P450 3A4): > 50000 nM | CC50 (NCI-H460): 1950 nM | half-life [2]: 1 h | Kd [3]: 48 nM | Kd [4]: 9.6 nM | IC50 (Cytochrome P450 1A2): > 50000 nM | Kd [5]: 120 nM | GI50 (CCRF-CEM): 150 nM | IC50 [6]: 120 nM | Kd [7]: 9.6 nM
